ChEMBL document CHEMBL1134439, “Radioiodinated styrylbenzenes and thioflavins as probes for amyloid aggregates” (J Med Chem, 2001)

Legend:
Mus musculus [1] = experiment: Biodistribution was measured in mice heart 60 minutes after intravenous injection of [125I]-labeled styrylbenzene.; type: ADME, organism-based; conditions: in vivo, 1 h
Procedure, shortened: (§1)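 ICR mice (2-3 months old, 20-30 g) under ether anesthesia received 5-10 µCi ¹²⁵I tracer in 0.15 mL saline by tail-vein injection. Animals were killed by cardiac excision at set times post-injection. Organs were removed, weighed and γ-counted. Values are % dose per organ against diluted injectate aliquots, taking blood and muscle as 7% and 40% of body weight. Mean of 3-4 mice ± SD.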

Mus musculus [2] = experiment: Biodistribution was measured in mice kidney 30 minutes after intravenous injection of [125I]-labeled styrylbenzene.; type: ADME, organism-based; conditions: in vivo, 0.5 h; procedure, shortened: as §1
Mus musculus [3] = experiment: Biodistribution was measured in mice kidney 5 minutes after intravenous injection of [125I]-labeled styrylbenzene.; type: ADME, organism-based; conditions: in vivo; procedure, shortened: as §1
Mus musculus [4] = experiment: Biodistribution was measured in mice kidney 60 minutes after intravenous injection of [125I]-labeled styrylbenzene.; type: ADME, organism-based; conditions: in vivo, 1 h; procedure, shortened: as §1
Mus musculus [5] = experiment: Biodistribution was measured in mice liver 30 minutes after intravenous injection of [125I]-labeled styrylbenzene.; type: ADME, organism-based; conditions: in vivo, 0.5 h; procedure, shortened: as §1
Mus musculus [6] = experiment: Biodistribution was measured in mice liver 5 minutes after intravenous injection of [125I]-labeled styrylbenzene.; type: ADME, organism-based; conditions: in vivo; procedure, shortened: as §1
Mus musculus [7] = experiment: Biodistribution was measured in mice liver 60 minutes after intravenous injection of [125I]-labeled styrylbenzene.; type: ADME, organism-based; conditions: in vivo, 1 h; procedure, shortened: as §1
Mus musculus [8] = experiment: Biodistribution was measured in mice muscle 30 minutes after intravenous injection of [125I]-labeled styrylbenzene.; type: ADME, organism-based, Muscle tissue; conditions: in vivo, 0.5 h; procedure, shortened: as §1
Mus musculus [9] = experiment: Biodistribution was measured in mice muscle 5 minutes after intravenous injection of [125I]-labeled styrylbenzene.; type: ADME, organism-based, Muscle tissue; conditions: in vivo; procedure, shortened: as §1
Mus musculus [10] = experiment: Biodistribution was measured in mice muscle 60 minutes after intravenous injection of [125I]-labeled styrylbenzene.; type: ADME, organism-based, Muscle tissue; conditions: in vivo, 1 h; procedure, shortened: as §1
Mus musculus [11] = experiment: Biodistribution was measured in mice skin 30 minutes after intravenous injection of [125I]-labeled styrylbenzene.; type: ADME, organism-based, Zone of skin; conditions: in vivo, 0.5 h; procedure, shortened: as §1
Mus musculus [12] = experiment: Biodistribution was measured in mice skin 5 minutes after intravenous injection of [125I]-labeled styrylbenzene.; type: ADME, organism-based, Zone of skin; conditions: in vivo; procedure, shortened: as §1
Mus musculus [13] = experiment: Biodistribution was measured in mice skin 60 minutes after intravenous injection of [125I]-labeled styrylbenzene.; type: ADME, organism-based, Zone of skin; conditions: in vivo, 1 h; procedure, shortened: as §1
Mus musculus [14] = experiment: Biodistribution was measured in mice spleen 30 minutes after intravenous injection of [125I]-labeled styrylbenzene.; type: ADME, organism-based; conditions: in vivo, 0.5 h
Procedure, shortened: (§2)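 ICR mice (2-3 months old, 20-30 g) under ether anesthesia; 0.15 mL saline containing 5-10 µCi ¹²⁵I tracer injected into tail vein. Sacrifice by cardiac excision at set times; organs removed, weighed, γ-counted. Expressed as % dose per organ versus diluted aliquots of injectate. Mean of three or four mice ± SD.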

Mus musculus [15] = experiment: Biodistribution was measured in mice spleen 5 minutes after intravenous injection of [125I]-labeled styrylbenzene.; type: ADME, organism-based; conditions: in vivo; procedure, shortened: as §2
Mus musculus [16] = experiment: Biodistribution was measured in mice spleen 60 minutes after intravenous injection of [125I]-labeled styrylbenzene.; type: ADME, organism-based; conditions: in vivo, 1 h; procedure, shortened: as §2
Mus musculus [17] = experiment: Biodistribution was measured in mice blood 30 minutes after intravenous injection of [125I]-labeled styrylbenzene.; type: ADME, organism-based; conditions: in vivo, 0.5 h; procedure, shortened: as §1
Mus musculus [18] = experiment: Biodistribution was measured in mice blood 5 minutes after intravenous injection of [125I]-labeled styrylbenzene.; type: ADME, organism-based; conditions: in vivo; procedure, shortened: as §1
Mus musculus [19] = experiment: Biodistribution was measured in mice lung 30 minutes after intravenous injection of [125I]-labeled styrylbenzene.; type: ADME, organism-based; conditions: in vivo, 0.5 h; procedure, shortened: as §1
Mus musculus [20] = experiment: Biodistribution was measured in mice lung 5 minutes after intravenous injection of [125I]-labeled styrylbenzene.; type: ADME, organism-based; conditions: in vivo; procedure, shortened: as §1
Mus musculus [21] = experiment: Biodistribution was measured in mice lung 60 minutes after intravenous injection of [125I]-labeled styrylbenzene.; type: ADME, organism-based; conditions: in vivo, 1 h; procedure, shortened: as §1
Mus musculus [22] = experiment: Biodistribution was measured in mice brain 5 minutes after intravenous injection of [125I]-labeled styrylbenzene; type: ADME, organism-based; conditions: in vivo; procedure, shortened: as §1
Mus musculus [23] = experiment: Biodistribution was measured in mice brain 60 minutes after intravenous injection of [125I]-labeled styrylbenzene; type: ADME, organism-based; conditions: in vivo, 1 h; procedure, shortened: as §1
Mus musculus [24] = experiment: Biodistribution was measured in mice heart 30 minutes after intravenous injection of [125I]-labeled styrylbenzene.; type: ADME, organism-based; conditions: in vivo, 0.5 h; procedure, shortened: as §1
Mus musculus [25] = experiment: Biodistribution was measured in mice heart 5 minutes after intravenous injection of [125I]-labeled styrylbenzene.; type: ADME, organism-based; conditions: in vivo; procedure, shortened: as §1
Mus musculus [26] = experiment: Biodistribution was measured in mice blood 60 minutes after intravenous injection of [125I]-labeled styrylbenzene.; type: ADME, organism-based; conditions: in vivo, 1 h; procedure, shortened: as §1
Mus musculus [27] = experiment: Biodistribution was measured in mice brain 30 minutes after intravenous injection of [125I]-labeled styrylbenzene; type: ADME, organism-based; conditions: in vivo, 0.5 h; procedure, shortened: as §1

For `O=C(O)c1cc(/C=C/c2ccc(/C=C/c3ccc(O)c(C(=O)O)c3)c(I)c2)ccc1O`, which Dose/organ (Mus musculus [1]) is on record?
The Dose/organ was 0.13%.

And the Dose/organ (Mus musculus [2])?
Its Dose/organ is 0.77%.

What about the Dose/organ (Mus musculus [3]) of the same compound?
Its Dose/organ is 1.67%.

And the Dose/organ (Mus musculus [4])?
Its Dose/organ is 0.63%.

What about the Dose/organ (Mus musculus [5]) of the same compound?
Its Dose/organ is 30.16%.

What about the Dose/organ (Mus musculus [6]) of the same compound?
Its Dose/organ is 42.68%.

What about the Dose/organ (Mus musculus [7]) of the same compound?
The Dose/organ was 19.12%.

What about the Dose/organ (Mus musculus [8]) of the same compound?
Its Dose/organ is 3.9%.

And the Dose/organ (Mus musculus [9])?
Its Dose/organ is 5.68%.

What about the Dose/organ (Mus musculus [10]) of the same compound?
Its Dose/organ is 2.98%.

And the Dose/organ (Mus musculus [11])?
Its Dose/organ is 4.13%.

And the Dose/organ (Mus musculus [12])?
The Dose/organ was 4.02%.

And the Dose/organ (Mus musculus [13])?
The Dose/organ was 3.66%.

And the Dose/organ (Mus musculus [14])?
Its Dose/organ is 0.13%.

And the Dose/organ (Mus musculus [15])?
Its Dose/organ is 0.25%.

And the Dose/organ (Mus musculus [16])?
Its Dose/organ is 0.07%.

And the Dose/organ (Mus musculus [17])?
Its Dose/organ is 2.98%.

What about the Dose/organ (Mus musculus [18]) of the same compound?
Its Dose/organ is 7.57%.

And the Dose/organ (Mus musculus [19])?
The Dose/organ was 0.3%.

And the Dose/organ (Mus musculus [20])?
The Dose/organ was 0.81%.

And the Dose/organ (Mus musculus [21])?
The Dose/organ was 0.25%.

What about the Dose/organ (Mus musculus [22]) of the same compound?
The Dose/organ was 0.27%.

And the Dose/organ (Mus musculus [23])?
The Dose/organ was 0.04%.

And the Dose/organ (Mus musculus [24])?
The Dose/organ was 0.17%.

And the Dose/organ (Mus musculus [25])?
Its Dose/organ is 0.33%.

What about the Dose/organ (Mus musculus [26]) of the same compound?
Its Dose/organ is 2.59%.

And the Dose/organ (Mus musculus [27])?
The Dose/organ was 0.06%.
